Measured values: ChEMBL document CHEMBL1123034 (J Med Chem, 1985)

Key:
[1] = molecular target: T1, Neuronal acetylcholine receptor (Rattus norvegicus) (UniProt P04757+P09483+P12389+P12390+P12392+P43144+Q9JLB5+P12391+P43143+P20420+Q05941)
[2] = molecular target: Neuronal acetylcholine receptor; format: tissue-based, Brain
[3] = molecular target: T1, Neuronal acetylcholine receptor (Rattus norvegicus); experiment: Compounds was evaluated for their ability to enhance (+/-)-[3H]nicotine binding at a dose range 10 E -9 - 10 E -6 M was reported; format: protein-complex assay
Procedure, shortened: (§1)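 Bound ligand collected on poly-L-lysine-soaked glass-fibre filters, washed with cold Hepes and counted by liquid scintillation. Nonspecific binding defined with 10^-2 M (-)-nicotine. Triplicates, usually four homogenates. Enhancement tested by two-way ANOVA with linear/quadratic dose components, or pooled t-test.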

[4] = molecular target: Neuronal acetylcholine receptor; format: tissue-based, Brain; remark: listed apart in the source
[5] = molecular target: T1, Neuronal acetylcholine receptor (Rattus norvegicus); experiment: Compounds was evaluate for their ability to enhance (+/-)-[3H]nicotine binding at a dose range 10 E -10 - 10 E -6 M was reported; format: protein-complex assay
Procedure, shortened: (§2)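 Whole-brain P2 fraction from female Sprague-Dawley rats (200–300 g), prepared at 4 °C, ~2 mg protein per tube. […] Nonspecific binding defined with 10^-2 M (-)-nicotine. Triplicates, usually four homogenates. Enhancement assessed by two-way ANOVA or pooled t-test.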

[6] = molecular target: Neuronal acetylcholine receptor; experiment: Compound was evaluated for ability to enhance the binding of (+/-)-[3H]nicotine to the rat brain P2 fraction at binding site 1; format: tissue-based
Procedure, shortened: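 Whole-brain P2 fraction from female Sprague-Dawley rats (200–300 g), prepared at 4 °C, ~2 mg protein per tube. Triplicates, usually four homogenates. Enhancement assessed by two-way ANOVA or pooled t-test.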

[7] = molecular target: T1, Neuronal acetylcholine receptor (Rattus norvegicus); remark: listed apart in the source
[8] = molecular target: Neuronal acetylcholine receptor
[9] = molecular target: T1, Neuronal acetylcholine receptor (Rattus norvegicus); experiment: Compounds was evaluate for their ability to enhance (+/-)-[3H]nicotine binding at a dose range 10 E -10 - 10 E -5 M was reported; format: protein-complex assay
Procedure, shortened: as §2

[10] = molecular target: T1, Neuronal acetylcholine receptor (Rattus norvegicus); experiment: Compounds was evaluate for their ability to enhance (+/-)-[3H]nicotine binding at a dose range 10 E -8 - 10 E -4 M was reported; format: protein-complex assay
Procedure, shortened: as §2

[11] = molecular target: T1, Neuronal acetylcholine receptor (Rattus norvegicus); remark: listed apart in the source
[12] = molecular target: T1, Neuronal acetylcholine receptor (Rattus norvegicus); remark: listed apart in the source
[13] = molecular target: T1, Neuronal acetylcholine receptor (Rattus norvegicus); remark: listed apart in the source
[14] = molecular target: Neuronal acetylcholine receptor; experiment: Compounds was evaluated in vitro for ability to enhance and inhibit the binding of (+/-)-[3H]nicotine to the rat brain P2 fraction at binding site 1; 10e-10-10e-3
Procedure, shortened: as §2

[15] = molecular target: T1, Neuronal acetylcholine receptor (Rattus norvegicus); experiment: Compounds was evaluate for their ability to enhance (+/-)-[3H]nicotine binding at a dose range 10 E -12- 10 E -5 M was reported; format: protein-complex assay
Procedure, shortened: as §2

[16] = molecular target: T1, Neuronal acetylcholine receptor (Rattus norvegicus); experiment: Compounds was evaluate for their ability to enhance (+/-)-[3H]nicotine binding at a dose range 2.5*10e-9-2.5*10e-5 M was reported; format: protein-complex assay
Procedure, shortened: as §2

[17] = molecular target: T1, Neuronal acetylcholine receptor (Rattus norvegicus); experiment: Compounds was evaluate for their ability to enhance (+/-)-[3H]nicotine binding at a dose range 10 E -10 - 10 E -7 M was reported; format: protein-complex assay
Procedure, shortened: as §1

OC1CCNCC1 showed a Mean enhancement of binding [1] of 4 and a Kd [2] of 3000 µM.
Work on C1CCNCC1 [PIPERIDINE] yielded a Mean enhancement of binding [3] of 10.3, a Kd [2] of 0.12 µM and a Kd [4] of 69 µM.
CCN1CCCCC1 gave a Mean enhancement of binding [5] of 23 and a Kd [2] of 3.3 µM.
In the case of CC1CCCNC1 (stereo not given), the Mean enhancement of binding [1] is reported as 5.2 and the Kd [2] is reported as 890 µM.
With Cc1cccc(C)n1 the Mean enhancement of binding [1] was 3.1 and the Kd [2] was 10000 µM.
For Cc1cccnc1 [3-METHYLPYRIDINE], the Kd [6] was 1800 µM.
Cc1ccccn1 showed a Mean enhancement of binding [7] of 20.7, a Kd [8] of 64000 µM and a Kd [2] of 0.05 µM.
With CCCc1ccccn1 the Mean enhancement of binding [9] was 15.2 and the Kd [2] was 1.7 µM.
ON1CCCCC1 was tested, and the Mean enhancement of binding [10] was 8.5 and the Kd [2] was 6000 µM.
CN1C(=O)CCC1c1cccnc1 (stereo not given) gave a Kd [6] of 0.62 µM and a Kd [2] of 4700 µM.
In the case of CN1CCCCC1, the Mean enhancement of binding [9] is reported as 10 and the Kd [2] is reported as 1200 µM.
For C[N+](C)(C)CCOC(N)=O, the Mean enhancement of binding [11] was 15.
With CC1CCNCC1 the Mean enhancement of binding [1] was 6.1 and the Kd [2] was 3900 µM.
In the case of CCC1CCCCN1 (stereo not given), the Kd [2] is reported as 7900 µM.
In the case of CN1CCCC1 [N-METHYL PYRROLIDINE (NMP)], the Mean enhancement of binding [5] is reported as 4.1 and the Kd [2] is reported as 52 µM.
Oc1ccccn1 gave a Mean enhancement of binding [1] of 10 and a Kd [2] of 880 µM.
Work on Cc1ccncc1 yielded a Mean enhancement of binding [1] of 6.6 and a Kd [2] of 2200 µM.
C1CCNC1 [PYRROLIDINE] gave a Mean enhancement of binding [5] of 4.5.
OC1CCCNC1 (stereo not given) was tested, and the Mean enhancement of binding [1] was 8.6 and the Kd [2] was 820 µM.
CN1[C@@H](CC(=O)c2ccccc2)CCC[C@H]1C[C@H](O)c1ccccc1 gave a Mean enhancement of binding [12] of 18.2.
With CCCC1CCCCN1 (stereo not given) the Kd [2] was 97 µM.
With CN1CCC[C@H]1c1cccnc1 the Mean enhancement of binding [13] was 4.7.
c1ccncc1 [PYRIDINE] showed a Kd [2] of 3300 µM.
Nc1cccnc1 was tested, and the Mean enhancement of binding [5] was 2.4 and the Kd [2] was 380 µM.
In the case of CC1CCCCN1 (stereo not given), the Kd [14] is reported as < 0.0001 µM and the Kd [2] is reported as 3200 µM.
CCc1ccncc1 was tested, and the Kd [2] was 87 µM.
Compound CN1[C@@H]2CC[C@H]1C[C@@H](OC(=O)C(CO)c1ccccc1)C2 (stereo not given in full) has a Mean enhancement of binding [15] of 14.9.
With CCc1ccccn1 the Mean enhancement of binding [5] was 10.9 and the Kd [2] was 100 µM.
Work on CNC1(C)C2CCC(C2)C1(C)C (stereo not given) yielded a Mean enhancement of binding [16] of 16.4.
Nc1ccccn1 [2-AMINOPYRIDINE] was tested, and the Mean enhancement of binding [17] was 12.4 and the Kd [2] was 200 µM.
CCc1cccnc1 gave a Mean enhancement of binding [5] of 5.4 and a Kd [2] of 9.5 µM.
For CN1CCC(O)CC1, the Mean enhancement of binding [1] was 13 and the Kd [2] was 3400 µM.
